ChEMBL document CHEMBL5344453, “Selective Recognition of c-KIT 1 G-Quadruplex by Structural Tuning of Heteroaromatic Scaffolds and Side Chains” (ACS Med Chem Lett, 2024)
Active and inactive are the calls of the source. The calls are words filed in the database; no cut-off is given here.

Legend:
Quadruplex DNA [1] = test: Stabilization of G-quadruplex c-MYC 5-FAM-TGGGGAGGGTGGGGAGGGTGGGGAAGG-TAMRA- 3 (unknown origin) assessed as change in melting temperature at 1 uM incubated for 1 hr in dark condition by FRET-based melting assay; type: nucleic-acid assay
Procedure, shortened: (§1)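 FRET melting of dual-fluorophore-tagged oligonucleotides (200 nM) in 60 mM potassium cacodylate buffer, pH 7.4, with ligand at 1 μM; ΔTm taken against the ligand-free oligonucleotide Tm as control.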

[2] = Reduction of c-KIT protein expression in human K562 cells at 11 uM measured after 24 hrs by Western blotting analysis relative to control; type: functional; settings: K562, read-out: INH
Procedure, shortened: (§2)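 K562 cells were treated with ligand (3 and 6 μM or 5.5 and 11 μM). c-KIT protein was measured by Western blot with GAPDH as the housekeeping reference, relative to control.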

[3] = Effect on proto-oncogene expression in human c-KIT-positive K562 cells assessed as upregulation in BCL-2 oncogene expression at 5.5 uM measured after 24 hrs by qRT-PCR analysis relative to control; type: functional
Procedure, shortened: (§3)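 K562 cells treated 24 h at two doses per ligand (3 and 6 μM, 5.5 and 11 μM; positive control 2 and 4 μM). c-KIT, c-MYC and BCL-2 mRNA measured by qRT-PCR and normalized to housekeeping gene 18s, relative to untreated control.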

[4] = Reduction of c-KIT protein expression in human K562 cells at 5.5 uM measured after 24 hrs by Western blotting analysis relative to control; type: functional; procedure, shortened: as §2
K562 [5] = test: Attenuation of proto-oncogene expression in human c-KIT-positive K562 cells assessed as reduction in c-KIT oncogene expression at 5.5 uM measured after 24 hrs by qRT-PCR analysis relative to control; type: functional; procedure, shortened: as §3
K562 [6] = test: Cytotoxicity against human c-KIT-positive K562 cells assessed as cell viability measured after 24 hrs by XTT formazan assay; type: functional, cell-based; settings: K562, 24 h
[7] = Reduction of c-KIT oncogene expression in human K562 cells transfected with c-KIT plasmid construct assessed as reduction in luciferase expression at 5.5 uM measured after 36 hrs by luciferase reporter assay; type: functional
Procedure, shortened: (§4)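 K562 cells were transfected with luciferase plasmids carrying the c-KIT, c-MYC or BCL-2 promoter G4. They were then treated with ligand (3 and 6 μM or 5.5 and 11 μM), and relative luciferase expression was measured.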

[8] = Cytotoxicity against HEK293 cells assessed as cell viability measured after 24 hrs by XTT formazan assay; type: toxicity, cell-based; settings: human
Quadruplex DNA [9] = test: Stabilization of G-quadruplex h-TELO 5-FAM-TTGGGTTAGGGTTAGGGTTAGGGA-TAMRA-3 (unknown origin) assessed as change in melting temperature at 1 uM incubated for 1 hr in dark condition by FRET-based melting assay; type: nucleic-acid assay; procedure, shortened: as §1
Quadruplex DNA [10] = test: Stabilization of G-quadruplex c-KIT1 5-FAM-GGGAGGGCGCTGGGAGGAGGG-TAMRA-3 (unknown origin) assessed as change in melting temperature at 1 uM incubated for 1 hr in dark condition by FRET-based melting assay; type: nucleic-acid assay; procedure, shortened: as §1
[11] = Reduction of BCL-2 oncogene expression in human K562 cells transfected with BCL-2 plasmid construct assessed as reduction in luciferase expression at 5.5 uM measured after 36 hrs by luciferase reporter assay; type: functional; procedure, shortened: as §4
Quadruplex DNA [12] = test: Stabilization of fluorophore tagged G-quadruplex c-KIT1 (unknown origin) assessed as change in melting temperature in presence of 0 to 100 equiv calf thymus DNA at 1 uM incubated for 1 hr in dark condition by competitive FRET-based melting assay; type: nucleic-acid assay
Procedure, shortened: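 Competitive FRET melting with fluorophore-labeled c-KIT 1 G-quadruplex and 1 μM ligand. Unlabeled calf thymus DNA was added at 0, 1, 5, 10, 50 and 100 molar equivalents over the labeled DNA, and ΔTm was monitored.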

[13] = Reduction of BCL-2 oncogene expression in human K562 cells transfected with BCL-2 plasmid construct assessed as reduction in luciferase expression at 11 uM measured after 36 hrs by luciferase reporter assay; type: functional; procedure, shortened: as §4
Quadruplex DNA [14] = test: Stabilization of calf thymus […] ds DNA 5-FAM-CAATCGGATCGAATTCGATCCGATTG-TAMRA-3 assessed as change in melting temperature at 1 uM incubated for 1 hr in dark condition by FRET-based melting assay; type: nucleic-acid assay; settings: Bos taurus; procedure, shortened: as §1
[15] = Reduction of c-MYC oncogene expression in human K562 cells transfected with c-MYC plasmid construct assessed as reduction in luciferase expression at 5.5 uM measured after 36 hrs by luciferase reporter assay; type: functional
Procedure, shortened: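 Promoter luciferase reporter: K562 cells transfected with a c-MYC promoter G4-containing luciferase-expressing plasmid, then ligand-treated at two doses each (3 and 6 μM, or 5.5 and 11 μM); read-out as relative luciferase expression, reported as percent reduction.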

[16] = Induction of cell permeation in human c-KIT-positive K562 cell membrane assessed as fold increase in (G- quadruplex/antibody complex) BG4 foci at 5.5 uM measured after 24 hrs by immunofluorescence assay; type: functional
Procedure, shortened: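 K562 cells were treated with ligand (3 or 5.5 μM) and immunostained with G4-specific antibody BG4. Nuclear BG4 foci were counted by confocal microscopy and expressed relative to untreated cells.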

[17] = Effect on proto-oncogene expression in human c-KIT-positive K562 cells assessed as upregulation in c-MYC oncogene expression at 11 uM measured after 24 hrs by qRT-PCR analysis relative to control; type: functional; procedure, shortened: as §3
K562 [18] = test: Induction of cell cycle arrest in human K562 cells assessed as accumulation at G0/G1 phase at 5.5 to 11 uM incubated for 24 hrs by propidium iodide based assay; type: functional; settings: dose 5.5-11 µM
Procedure, shortened: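 K562 cells were treated with ligand (3 and 6 μM or 5.5 and 11 μM) and stained with propidium iodide. The fraction of cells in each cell-cycle phase was determined by flow cytometry.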

[19] = Effect on proto-oncogene expression in human c-KIT-positive K562 cells assessed as down regulation in BCL-2 oncogene expression at 11 uM measured after 24 hrs by qRT-PCR analysis relative to control; type: functional; procedure, shortened: as §3
K562 [20] = test: Induction of apoptosis in human K562 cells assessed as apoptosis at 11 uM incubated for 24 hrs by FITC-Annexin V and PI analysis; type: functional
Procedure, shortened: (§5)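 K562 cells were treated with ligand (3 and 6 μM or 5.5 and 11 μM) and dual-stained with annexin V and PI. Early and late apoptotic populations were quantified by flow cytometry dot plot analysis.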

Quadruplex DNA [21] = test: Stabilization of G-quadruplex c-KIT2 5-FAM-GGGCGGGCGCGAGGGAGGGG-TAMRA-3 (unknown origin) assessed as change in melting temperature at 1 uM incubated for 1 hr in dark condition by FRET-based melting assay; type: nucleic-acid assay; procedure, shortened: as §1
K562 [22] = test: Attenuation of proto-oncogene expression in human c-KIT-positive K562 cells assessed as reduction in c-KIT oncogene expression at 11 uM measured after 24 hrs by qRT-PCR analysis relative to control; type: functional; procedure, shortened: as §3
Quadruplex DNA [23] = test: Stabilization of G-quadruplex BCL2 5-FAM-AGGGGCGGGCGCGGGAGGAAGGGGGCGGGAGCGGGGCTG-TAMRA-3 (unknown origin) assessed as change in melting temperature at 1 uM incubated for 1 hr in dark condition by FRET-based melting assay; type: nucleic-acid assay; procedure, shortened: as §1
K562 [24] = test: Induction of apoptosis in human K562 cells assessed as apoptosis at 5.5 uM incubated for 24 hrs by FITC-Annexin V and PI analysis; type: functional; procedure, shortened: as §5
Quadruplex DNA [25] = test: Stabilization of G-quadruplex VEGF 5-FAM-CGGGGCGGGCCGGGGGCGGGGT-TAMRA-3 (unknown origin) assessed as change in melting temperature at 1 uM incubated for 1 hr in dark condition by FRET-based melting assay; type: nucleic-acid assay; procedure, shortened: as §1
MCF7 = test: Cytotoxicity against human MCF7 cells assessed as cell viability measured after 24 hrs by XTT formazan assay; type: functional, cell-based; settings: MCF7, 24 h
[26] = Reduction of c-KIT oncogene expression in human K562 cells transfected with c-KIT plasmid construct assessed as reduction in luciferase expression at 11 uM measured after 36 hrs by luciferase reporter assay; type: functional; procedure, shortened: as §4
[27] = Effect on proto-oncogene expression in human c-KIT-positive K562 cells assessed as upregulation in c-MYC oncogene expression at 5.5 uM measured after 24 hrs by qRT-PCR analysis relative to control; type: functional; procedure, shortened: as §3
[28] = Reduction of c-MYC oncogene expression in human K562 cells transfected with c-MYC plasmid construct assessed as reduction in luciferase expression at 11 uM measured after 36 hrs by luciferase reporter assay; type: functional; procedure, shortened: as §4

ΔTm (Quadruplex DNA [1]): < 3 °C
ΔTm (Quadruplex DNA [9]): < 3 °C
ΔTm (Quadruplex DNA [10]): < 3 °C
Activity (Quadruplex DNA [12]): Active
ΔTm (Quadruplex DNA [14]): < 3 °C
ΔTm (Quadruplex DNA [21]): < 3 °C
ΔTm (Quadruplex DNA [23]): < 3 °C
ΔTm (Quadruplex DNA [25]): < 3 °C
SMILES: CN(C)CCCNC(=O)c1ccc(-n2cc(-c3ccc4oc5ccccc5c4c3)nn2)cc1
inhibition at 11 µM [2]: -15.8%
Activity [3]: 8%
inhibition at 5.5 µM [4]: 7.8%
inhibition at 5.5 µM (K562 [5]): > 1%
IC50 (K562 [6]): 11.7 µM
inhibition at 5.5 µM [7]: 3.3%
IC50 at 24 h [8]: ≥ 50 µM
inhibition at 5.5 µM [11]: 9.5%
inhibition at 11 µM [13]: 14%
inhibition at 5.5 µM [15]: 6.2%
fold change (FC) [16]: 1.8
Activity [17]: 31%
Activity (K562 [18]): inactive
Activity [19]: 5%
Activity (K562 [20]): 11%
inhibition at 11 µM (K562 [22]): 3%
Activity (K562 [24]): 1%
IC50 (MCF7): ≥ 19 µM
inhibition at 11 µM [26]: 7.6%
Activity [27]: 23%
inhibition at 11 µM [28]: 10.1%
